The values below come from the RNAGym collection of RNA variant scans (doi:10.1002/anie.201605470).

B1: Osa-1-4 twister ribozyme (parent)
chain: CCGCCUAACACUGCCAAUGCCGGUCCCAAGCCCGGAUAAAAGUGGAGGGGGCGG

In this series the parent is B1. The series can be described thus: self-cleavage, relative activity (ratio to wild type); higher = more cleavage; co-transcriptional. Put shortly:
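Relative activity is the fraction cleaved divided by that of the wild-type ribozyme. The library came from a DNA template for a 54-nucleotide Oryza sativa twister ribozyme, doped at the 48 positions downstream of the cleavage site with 97 % wild-type base and 1 % of each other base. After 2 h of in vitro transcription at 37 °C with co-transcriptional self-cleavage, the RNA was reverse-transcribed with a template-switching oligonucleotide, amplified by PCR and deep-sequenced, and reads with or without upstream sequence gave the cleavage status.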
For the variant CCGCCUAACACUGCCAAUCCCGGCCCCAAGCCCGGAUAAAAGUGGAGGGGGCGG [G19C U24C], the self-cleavage turned out to be 0.04.

Consider CCGCCUAACACUGCCAAUCCCGGGCCCAAGCCCGGAUAAAAGUGGAGGGGGCGG [G19C U24G], for which the self-cleavage turned out to be 0.04.

With CCGCCUAACACUGCCAAUCCCGGUCCCAAGCCCGGAUAAAAGUAGAGGGGGCGG [G19C G44A], the self-cleavage came out at 0.07.

Turning to CCGCCUAACACUGCCAAUCCCGGUCCCAAGCCCGGAUAAAAGUUGAGGGGGCGG [G19C G44U], the self-cleavage turned out to be 0.07.

For the variant CCGCCUAACACUGCCAAUCCCGGUCCCAAGCCCGGAUAAAAGUCGAGGGGGCGG [G19C G44C], the self-cleavage was determined as 0.14.

In the case of CCGCCUAACACUGCCAAUUCCGGUCCCAAGCCCGCAUAAAAGUGGAGGGGGCGG [G19U G35C], the self-cleavage amounted to 0.6.

As for CCGCCUAACACUGCCAAUUCCGGUCCCAAGCCCGAAUAAAAGUGGAGGGGGCGG [G19U G35A], the self-cleavage worked out at 0.21.

CCGCCUAACACAGCCAAUCCCGGUCCCAAGCCCGGAUAAAAGUGGAGGGGGCGG [G19C U12A]: the self-cleavage was 0.04.

Consider CCGCCUAACACCGCCAAUCCCGGUCCCAAGCCCGGAUAAAAGUGGAGGGGGCGG [G19C U12C], for which the self-cleavage was 0.04.

On to CCGCCUAACACGGCCAAUCCCGGUCCCAAGCCCGGAUAAAAGUGGAGGGGGCGG [G19C U12G], for which the self-cleavage amounted to 0.06.

CCGCCUAACACUGCCAAUCCCCGUCCCAAGCCCGGAUAAAAGUGGAGGGGGCGG [G19C G22C]: the self-cleavage was 0.03.

For the variant CCGCCUAACACUGCCAAUCCCAGUCCCAAGCCCGGAUAAAAGUGGAGGGGGCGG [G19C G22A], the self-cleavage came to 0.06.

For the variant CCGCCUAACACUGCCAAUCCCUGUCCCAAGCCCGGAUAAAAGUGGAGGGGGCGG [G19C G22U], the self-cleavage was 0.03.

In the case of CCGCCUAACACUGCCAAUCCCGGUCCCAAGCCCGGAUAAAAGUGAAGGGGGCGG [G19C G45A], the self-cleavage was found to be 0.03.

For the variant CCGCCUAACACUGCCAAUCCCGGUCCCAAGCCCGGAUAAAAGUGUAGGGGGCGG [G19C G45U], the self-cleavage was determined as 0.03.

For the variant CCGCCUAACACUGCCAAUCCCGGUCCCAAGCCCGGAUAAAAGUGCAGGGGGCGG [G19C G45C], the self-cleavage was 0.03.

In the case of CCGCCUAACACUGCCAAUCCCGGUCCCAAGCCCGGAAAAAAGUGGAGGGGGCGG [G19C U37A], the self-cleavage is 0.46.

For the variant CCGCCUAACACUGCCAAUCCCGGUCCCAAGCCCGGAGAAAAGUGGAGGGGGCGG [G19C U37G], the self-cleavage amounted to 0.24.

In the case of CCGCCUAACACUGCCAAUCCCGGUCCCAAGCCCGGACAAAAGUGGAGGGGGCGG [G19C U37C], the self-cleavage was found to be 0.64.

As for CCGCCUAACACUGCCAAUUCCGGUCCCAACCCCGGAUAAAAGUGGAGGGGGCGG [G19U G30C], the self-cleavage was found to be 0.05.

CCGCCUAACACUGCCAAUUCCGGUCCCAAUCCCGGAUAAAAGUGGAGGGGGCGG [G19U G30U]: the self-cleavage was found to be 0.04.

On to CCGCCUAACACUGCCAAUUCCGGUCCCAAACCCGGAUAAAAGUGGAGGGGGCGG [G19U G30A], for which the self-cleavage turned out to be 0.05.

Consider CCGCCUAACACUGCCAAUCCCGGUCCCAAGCCCGGAUAAAAGUGGAGGGGGCUG [G19C G53U], for which the self-cleavage was determined as 0.05.

As for CCGCCUAACACUGCCAAUCCCGGUCCCAAGCCCGGAUAAAAGUGGAGGGGGCAG [G19C G53A], the self-cleavage worked out at 0.06.

Consider CCGCCUAACACUGCCAAUCCCGGUCCCAAGCCCGGAUAAAAGUGGAGGGGGCCG [G19C G53C], for which the self-cleavage came to 0.04.

Take CCGCCUAACACUGCCAAUUCCGGUCCCAAGCCCCGAUAAAAGUGGAGGGGGCGG [G19U G34C]: the self-cleavage came out at 0.2.

Take CCGCCUAACACUGCCAAUUCCGGUCCCAAGCCCUGAUAAAAGUGGAGGGGGCGG [G19U G34U]: the self-cleavage was 0.3.

As to CCGCCUAACACUGCCAAUUCCGGUCCCAAGCCCAGAUAAAAGUGGAGGGGGCGG [G19U G34A], the self-cleavage was 0.52.

As for CCGCCUAACACUGCCAAUCCCGGUCCCAAGCCCGGAUAAAAGUGGAGGGGUCGG [G19C G51U], the self-cleavage amounted to 0.04.

Turning to CCGCCUAACACUGCCAAUCCCGGUCCCAAGCCCGGAUAAAAGUGGAGGGGCCGG [G19C G51C], the self-cleavage turned out to be 0.03.

For the variant CCGCCUAACACUGCCAAUCCCGGUCCCAAGCCCGGAUAAAAGUGGAGGGGACGG [G19C G51A], the self-cleavage worked out at 0.08.

For CCGCCUAACACUGCCAAUCCCGGUCCCAAGCCCGGAUAAAACUGGAGGGGGCGG [G19C G42C], the self-cleavage worked out at 0.04.

Regarding CCGCCUAACACUGCCAAUCCCGGUCCCAAGCCCGGAUAAAAUUGGAGGGGGCGG [G19C G42U], the self-cleavage is 0.02.

CCGCCUAACACUGCCAAUCCCGGUCCCAAGCCCGGAUAAAAAUGGAGGGGGCGG [G19C G42A]: the self-cleavage amounted to 0.05.

For CCGCCUAACACUGCCAAUUCCGUUCCCAAGCCCGGAUAAAAGUGGAGGGGGCGG [G19U G23U], the self-cleavage worked out at 0.04.

CCGCCUAACACUGCCAAUUCCGCUCCCAAGCCCGGAUAAAAGUGGAGGGGGCGG [G19U G23C]: the self-cleavage came to 0.04.

CCGCCUAACACUGCCAAUUCCGAUCCCAAGCCCGGAUAAAAGUGGAGGGGGCGG [G19U G23A]: the self-cleavage amounted to 0.07.

In the case of CCGCCUAACACUGCCAAUCCCGCUCCCAAGCCCGGAUAAAAGUGGAGGGGGCGG [G19C G23C], the self-cleavage is 0.02.

Consider CCGCCUAACACUGCCAAUCCCGUUCCCAAGCCCGGAUAAAAGUGGAGGGGGCGG [G19C G23U], for which the self-cleavage came to 0.04.

On to CCGCCUAACACUGCCAAUCCCGAUCCCAAGCCCGGAUAAAAGUGGAGGGGGCGG [G19C G23A], for which the self-cleavage came out at 0.04.

In the case of CCGCCUAACACUGCCAAUCCCGGUCCCAAGCCCGGAUAAAAGUGGAUGGGGCGG [G19C G47U], the self-cleavage is 0.04.

Regarding CCGCCUAACACUGCCAAUCCCGGUCCCAAGCCCGGAUAAAAGUGGAAGGGGCGG [G19C G47A], the self-cleavage worked out at 0.03.

Take CCGCCUAACACUGCCAAUCCCGGUCCCAAGCCCGGAUAAAAGUGGACGGGGCGG [G19C G47C]: the self-cleavage was found to be 0.02.

CCGCCUAACACUGCCAAUCCCGGUCCCAAGCCCGUAUAAAAGUGGAGGGGGCGG [G19C G35U]: the self-cleavage is 0.42.

CCGCCUAACACUGCCAAUCCCGGUCCCAAGCCCGAAUAAAAGUGGAGGGGGCGG [G19C G35A]: the self-cleavage amounted to 0.45.

In the case of CCGCCUAACACUGCCAAUCCCGGUCCCAAGCCCGCAUAAAAGUGGAGGGGGCGG [G19C G35C], the self-cleavage turned out to be 0.29.

CCGCCUAACACUGCCAAUCCCGGUCCCAAGCCCGGAUAAAAGUGGAGGUGGCGG [G19C G49U]: the self-cleavage was 0.04.

As to CCGCCUAACACUGCCAAUCCCGGUCCCAAGCCCGGAUAAAAGUGGAGGAGGCGG [G19C G49A], the self-cleavage was 0.04.

Regarding CCGCCUAACACUGCCAAUCCCGGUCCCAAGCCCGGAUAAAAGUGGAGGCGGCGG [G19C G49C], the self-cleavage came to 0.03.
